Laboratory results reported in ChEMBL document CHEMBL1140328, “Synthesis and mechanism of action studies of a series of norindenoisoquinoline topoisomerase I poisons reveal an inhibitor with a flipped orientation in the ternary DNA-enzyme-inhibitor complex as determined by X-ray crystallographic analysis” (2005).

Tests used:
[1] = Concentration required to inhibit the growth of human Colon […] cells; format: functional
Method in brief: (§1)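 NCI screen of about 55 human cancer cell lines; GI50 per cell line over a test range of 10⁻⁸ to 10⁻⁴ M. Mean graph midpoint is the average GI50 across all lines tested, with values outside the range set to 10⁻⁸ or 10⁻⁴ M.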

[2] = Concentration required to inhibit the growth of human Prostate DU-145 cells; format: functional; method in brief: as §1
[3] = Concentration required to inhibit the growth of human Melanoma UACC-62 cells; format: functional; method in brief: as §1
[4] = Concentration required to inhibit the growth of human CNSSF-539 cells; format: functional; method in brief: as §1
[5] = Concentration required to inhibit the growth of human Renal SN12C cells; format: functional; method in brief: as §1
[6] = target: T1, DNA topoisomerase 1 (Homo sapiens) (UniProt P11387); assay: Topoisomerase-I mediated DNA Cleavage activity at 30 degree C for 30 min relative to NSC 314622; Range = 25-75%
T1 sequence (whole entry): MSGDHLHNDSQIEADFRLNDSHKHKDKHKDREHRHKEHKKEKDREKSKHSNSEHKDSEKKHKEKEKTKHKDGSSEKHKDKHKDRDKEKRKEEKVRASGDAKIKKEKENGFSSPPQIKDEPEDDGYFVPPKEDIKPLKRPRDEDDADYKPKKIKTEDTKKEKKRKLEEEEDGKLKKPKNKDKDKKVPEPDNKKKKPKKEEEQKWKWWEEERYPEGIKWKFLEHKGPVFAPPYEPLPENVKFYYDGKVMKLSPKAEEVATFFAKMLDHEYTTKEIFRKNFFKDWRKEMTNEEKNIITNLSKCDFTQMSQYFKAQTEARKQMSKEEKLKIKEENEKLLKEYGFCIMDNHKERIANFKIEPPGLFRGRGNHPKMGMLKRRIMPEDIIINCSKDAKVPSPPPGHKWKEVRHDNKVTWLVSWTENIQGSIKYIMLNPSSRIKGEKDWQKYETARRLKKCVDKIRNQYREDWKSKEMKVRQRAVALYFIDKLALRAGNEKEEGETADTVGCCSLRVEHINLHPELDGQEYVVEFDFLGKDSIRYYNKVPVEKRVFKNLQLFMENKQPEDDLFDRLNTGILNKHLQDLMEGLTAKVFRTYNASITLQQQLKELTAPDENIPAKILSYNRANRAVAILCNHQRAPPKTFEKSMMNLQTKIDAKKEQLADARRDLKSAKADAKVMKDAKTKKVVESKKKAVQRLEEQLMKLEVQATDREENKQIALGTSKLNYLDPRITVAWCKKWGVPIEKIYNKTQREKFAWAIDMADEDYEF

[7] = Concentration required to inhibit the growth of human Ovarian OVCAR cells; format: functional; method in brief: as §1
[8] = Concentration required to inhibit the growth of human Breast MDA-MB-435 cells; format: functional; method in brief: as §1
[9] = Concentration required to inhibit the growth of human Lung HOP-62 cells; format: functional; method in brief: as §1
[10] = Concentration required to inhibit the growth of human OvarianOVCAR cells; format: functional; method in brief: as §1
[11] = Concentration required to inhibit the growth of human ColonHCT-11 cells; format: functional
Method in brief: (§2)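 Assayed in the National Cancer Institute screen, a panel of approximately 55 human cancer cell lines. Compounds were tested over a concentration range of 10⁻⁸ to 10⁻⁴ molar, and growth inhibition was expressed as GI₅₀ for each cell line.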

[12] = Concentration required to inhibit the growth of human LungHOP-62 cells; format: functional; method in brief: as §2
[13] = target: T1, DNA topoisomerase 1 (Homo sapiens); assay: Topoisomerase-I mediated DNA Cleavage activity at 30 degree C for 30 min relative to NSC 314622; Range = 75-175%
[14] = Concentration required to inhibit the growth of human ProstateDU-145 cells; format: functional; conditions: DU-145; method in brief: as §1
[15] = Concentration required to inhibit the growth of human prostate DU-145 cells; format: functional; method in brief: as §1

Compound | Cleavage [6] [%] | Cleavage [13] [%] | GI50 [1] [µM] | GI50 [2] [µM] | GI50 [3] [µM] | GI50 [4] [µM] | GI50 [5] [µM] | GI50 [7] [µM] | GI50 [8] [µM] | GI50 [9] [µM] | GI50 [10] [µM] | GI50 [11] [µM] | GI50 [12] [µM] | GI50 [14] [µM] | GI50 [15] [µM]
COc1cc2c(c(OC)c1OC)-c1ncc3cc(OC)c(OC)c(OC)c3c1C2 | – | – | 33.5 | 26.6 | 17.4 | – | 17.6 | – | 20.8 | 35.4 | 19.1 | – | – | – | –
CC[C@@]1(O)C(=O)OCc2c1cc1n(c2=O)Cc2cc3ccccc3nc2-1 [CAMPTOTHECIN] | – | – | – | – | – | 0.01 | – | – | – | – | 0.22 | 0.03 | 0.01 | – | –
COc1cc2c(cc1OC)-c1ncc3c(OC)ccc(OC)c3c1C2 | – | – | 17.8 | 28.1 | 18 | 14 | 14.8 | 15.4 | 23.4 | 21.4 | – | – | – | – | –
c1c2c(cc3c1OCO3)-c1ncc3cc4c(cc3c1C2)OCO4 | 75 | – | 0.283 | – | 0.19 | 0.598 | 0.0414 | 0.0232 | < 0.01 | 0.227 | – | – | – | – | –
COc1cc2c(c(OC)c1OC)-c1ncc3c(OC)c(OC)c(OC)cc3c1C2 | 75 | – | 27.8 | 29.6 | 21.1 | – | 20.3 | 21.5 | 23 | 28.5 | – | – | – | – | –
COc1cc2c(cc1OC)-c1ncc3c(OC)c(OC)c(OC)cc3c1C2 | 75 | – | 8.81 | – | 3.84 | – | – | 0.529 | – | 16 | – | – | – | – | –
COc1cc2c(c(OC)c1OC)-c1ncc3cc4c(cc3c1C2)OCO4 | – | – | 18.8 | 23.2 | 19.3 | – | 13.4 | 15.5 | 13.2 | 21.7 | – | – | – | – | –
COc1cc2c(cc1OC)-c1ncc3cc(OC)c(OC)c(OC)c3c1C2 | – | – | 31.8 | 21.7 | 7.42 | 14 | 14.4 | 15.9 | 16.2 | 34.8 | – | – | – | – | –

More lines, main results first:

Cleavage [6] [%] | Cleavage [13] [%] | Compound | GI50 [1] [µM] | GI50 [2] [µM] | GI50 [3] [µM] | GI50 [4] [µM] | GI50 [5] [µM] | GI50 [7] [µM] | GI50 [8] [µM] | GI50 [9] [µM] | GI50 [10] [µM] | GI50 [11] [µM] | GI50 [12] [µM] | GI50 [14] [µM] | GI50 [15] [µM]
75 | – | COc1cc2c(cc1OC)-c1ncc3cc(OC)c(OC)cc3c1C2 | > 50 | > 50 | > 50 | > 50 | > 50 | > 50 | > 50 | – | – | – | – | – | –
75 | – | COc1cc2c3c(n(C)c(=O)c2cc1OC)-c1cc2c(cc1C3=O)OCO2 | 35 | 37 | 4.2 | – | 68 | 73 | 96 | 1.3 | – | – | – | – | –
– | 175 | COc1cc2c(cc1OC)-c1ncc3cc4c(cc3c1C2)OCO4 | 11.1 | 25.3 | > 100 | 23.4 | > 100 | 61.2 | 63.4 | – | – | – | – | – | –
75 | – | COc1cc2cnc3c(c2c(OC)c1OC)Cc1cc2c(cc1-3)OCO2 | 0.0694 | – | 0.439 | 0.869 | 0.602 | 0.403 | 0.178 | 0.234 | – | – | – | > 100 | –
– | 175 | COc1cc2cnc3c(c2cc1OC)Cc1cc2c(cc1-3)OCO2 | > 100 | 0.0281 | < 0.01 | < 0.01 | > 100 | – | < 0.01 | 0.0721 | – | – | – | – | –
75 | – | COc1ccc(OC)c2c3c(ncc12)-c1cc2c(cc1C3)OCO2 | 0.249 | 48.4 | > 100 | – | > 100 | 26.9 | > 100 | < 0.01 | – | – | – | – | –
75 | – | COc1cc2c3c(ncc2c(OC)c1OC)-c1cc2c(cc1C3)OCO2 | 22.1 | – | – | – | – | – | > 100 | – | – | – | – | – | 26.9
